Screens as filed in PubChem.
Shown are actives, neighbours in structure and some others; about 4.2% of the full set was active somewhere.
Cl transport mod: modulates chloride dependent transport by human KCC2; Q9H2X9; KCC2 cells, thallium flux FluoZin-2 fluorescence; B-score of Tl+ flux slope (higher = more flux/activation; lower = inhibition) at 10 µM; 2.2% of 190,000 active;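 active = thallium flux slope and its plate-corrected score both differing from the plate sample mean at a set confidence after two filtering rounds, in either direction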;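 note: slope of fluorescence scaled to starting intensity during 10 to 20 s after thallium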
Target sequence (Q9H2X9 whole entry, looked up): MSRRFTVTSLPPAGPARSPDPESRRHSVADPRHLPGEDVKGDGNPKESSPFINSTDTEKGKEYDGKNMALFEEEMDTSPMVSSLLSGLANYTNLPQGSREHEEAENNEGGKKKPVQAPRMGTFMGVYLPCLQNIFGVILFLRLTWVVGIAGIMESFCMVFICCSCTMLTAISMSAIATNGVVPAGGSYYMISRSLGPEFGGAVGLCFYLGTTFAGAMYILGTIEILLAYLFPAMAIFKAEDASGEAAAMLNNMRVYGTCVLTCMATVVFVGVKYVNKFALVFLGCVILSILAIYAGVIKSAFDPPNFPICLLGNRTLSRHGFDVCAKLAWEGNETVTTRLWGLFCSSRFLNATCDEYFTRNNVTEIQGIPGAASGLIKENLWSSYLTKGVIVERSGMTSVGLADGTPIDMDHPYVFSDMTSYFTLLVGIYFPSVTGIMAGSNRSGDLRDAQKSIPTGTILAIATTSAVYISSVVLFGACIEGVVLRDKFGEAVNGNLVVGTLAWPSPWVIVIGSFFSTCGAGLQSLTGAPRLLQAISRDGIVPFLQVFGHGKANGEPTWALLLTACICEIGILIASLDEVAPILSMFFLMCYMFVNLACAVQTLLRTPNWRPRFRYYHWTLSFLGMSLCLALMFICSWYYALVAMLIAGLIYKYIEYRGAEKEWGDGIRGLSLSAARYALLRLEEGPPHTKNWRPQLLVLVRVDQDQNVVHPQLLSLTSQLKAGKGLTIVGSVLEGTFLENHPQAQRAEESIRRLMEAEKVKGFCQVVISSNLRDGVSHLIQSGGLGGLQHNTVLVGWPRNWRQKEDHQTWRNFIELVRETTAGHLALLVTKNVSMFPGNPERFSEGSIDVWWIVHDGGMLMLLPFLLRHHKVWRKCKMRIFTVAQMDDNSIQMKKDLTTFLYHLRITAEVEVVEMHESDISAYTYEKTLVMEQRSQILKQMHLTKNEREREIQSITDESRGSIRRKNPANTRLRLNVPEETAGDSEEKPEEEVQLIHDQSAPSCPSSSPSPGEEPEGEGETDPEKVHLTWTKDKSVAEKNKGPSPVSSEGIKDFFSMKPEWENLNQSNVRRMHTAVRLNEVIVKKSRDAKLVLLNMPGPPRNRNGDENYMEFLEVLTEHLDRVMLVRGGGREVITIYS
SUMO Mot1 rescue: SUMOylation pathway inhibition by Mot1-301 growth rescue | AID 2716 | 1% of 320,000 active | S. cerevisiae Mot1-301 growth rescue, ATP luminescence, 38.5C; percent above DMSO median, 100 means doubled | growth rescue, % at 18.8 µM;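 active = every valid replicate shows activation above 250% relative to neutral control wells; inactive = the rest, any valid replicate at or below 250%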;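 note: OY570 slx delta 5 strain wells were the positive control but not used for scaling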
KCNQ1 inh: inhibitors of human KCNQ1 potassium channel | 1.3% of 310,000 active | CHO-K1 KCNQ1, FluxOR thallium flux fluorescence; stronger effect = higher value | P51787 | AID 2642 | B-score at 10 µM;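 active = compounds whose thallium flux B-score, printed positive for inhibition, exceeds three library SD while starting fluorescence stays within three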;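 note: channel opened by potassium depolarization with thallium stimulus after 20 min compound exposure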
KCNQ1 act: potentiates or activates the human KCNQ1 potassium channel; P51787; CHO-K1 KCNQ1, thallium flux FluxOR fluorescence; stronger effect = higher value; B-score at 10 µM; 0.35% of 310,000 active;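 active = fluorescence ratio B-score, a plate-corrected score, at least three library SD, with initial intensity B-score within 5 SD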
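Test system: CHO-K1 cells stably expressing KCNQ1 / Medium: assay buffer / Also added: depolarizing K+/Tl+ stimulus, K2SO4 and Tl2SO4 each 12.5 mM in 5x stock / Incubation: 90 min dye loading and 20 min compound exposure, both at room temperature / Signal: thallium influx via FluxOR fluorescence, kinetic imaging / Evaluation: B score of baseline-normalized fluorescence ratio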
hERG protect: compounds protecting human hERG from proarrhythmic drug block. Q12809. CHO-hERG, FluxOR thallium flux, dofetilide IC70 present. activation (rescue from dofetilide block), less the hit threshold, % at 10 µM. 0.51% of 310,000 active;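 active = activation above the mean of controls blocked by dofetilide plus 5 SD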;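 note: thallium influx through hERG after potassium depolarization seen as dye fluorescence rise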
AI-2 QS mod: modulators of Vibrio harveyi AI-2 quorum sensing system | Vibrio harveyi JMH597 AI-2 luminescence/OD600 ratio, 9 h; stronger effect = lower value; strain lacks LuxN and CqsS sensors; 0 = neutral-control median | activity change, % at 7.5 µM | 0.4% of 300,000 active | AID 2094; in the data active = activity change below about -75%, passing the limit was not always enough; inconclusive = no clear call, values can overlap the other calls;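 note: luminescence divided by OD600 gain over 9 h not by final OD600 alone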
KCC2 sec1: confirmation of human KCC2 transport modulators. shares compounds with Cl transport mod. normalised thallium flux (F/F0 slope) at 10 µM. 15% of 3,700 active. HEK293-KCC2, thallium flux, FluoZin2 fluorescence; stronger effect = higher value;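 active = thallium flux slope above the same plate's solvent-only control mean plus 3 SD; inconclusive = the two replicate wells disagree; inactive = no significant difference from solvent-only control wells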
KCC2 bumet counter: thallium flux despite bumetanide block in KCC2 cells, secondary assay 3; shares compounds with Cl transport mod; normalized thallium flux at 10 µM; 49% of 3,700 active; HEK293-KCC2 + bumetanide/ouabain, thallium flux FluoZin2; stronger effect = higher value;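 active = thallium entry rate above the same plate's blocked-transporter control wells by more than 3 SD; inconclusive = the two repeat wells disagree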;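 note: raw slope of fluorescence over initial fluorescence between 10 and 20 s after thallium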
KCC2 sec2: KCC2 (human) modulation, second secondary assay. shares compounds with Cl transport mod. HEK293-KCC2, thallium flux FluoZin2 fluorescence; actives lie on both sides; F/F0 rise rate, 10–20 s post-thallium. normalized thallium flux at 10 µM. 23% of 3,700 active. AID 1715;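 active = thallium flux slope more than 3 SD above or below the plate's solvent-only control mean, mostly below; inconclusive = the two repeat wells disagreed; inactive = no significant shift from solvent-only controls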;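 note: raw slope with 0.1% DMSO as baseline and bumetanide as block control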
HEK counter1: counter-screen for KCC2 modulators: effect in parental HEK293 cells. shares compounds with Cl transport mod. thallium flux FluoZin2, ouabain; baseline-ratio fluorescence slope, 10–20 s after thallium. thallium flux rate (normalised fluorescence) at 10 µM. 46% of 3,700 active. AID 1716;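 active = thallium flux rate significantly above the same plate's solvent-only control wells, beyond their mean plus 3 SD; inconclusive = the two replicate wells gave conflicting results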
KCC2 ouabain: confirmation of human KCC2 modulators with ouabain; 48% of 3,700 active; shares compounds with Cl transport mod; HEK293-KCC2, thallium flux FluoZin2 fluorescence; bidirectional: low = inhibitor, high = activator; raw Tl+ flux slope (below DMSO = inhibition, above = activation) at 10 µM;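 active = thallium flux slope beyond 3 SD from same-plate DMSO control mean in most replicates, usually higher, sometimes lower; inconclusive = repeat tests gave conflicting results; inactive = no significant difference from controls in most replicates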;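 note: slope of initial-normalized fluorescence between seconds 10 and 20 after thallium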
HEK293 Tl flux2: parental HEK flux effect, counter-screen 2. HEK293 parental, thallium flux FluoZin-2 fluorescence slope. thallium flux slope at 10 µM. shares compounds with Cl transport mod. 33% of 3,700 active;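 active = thallium flux slope above the same plate's solvent-control mean plus 3 SD in both duplicate wells; inconclusive = duplicate wells that disagreed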;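 note: run without ouabain in cells lacking the KCC2 cotransporter; slope of fluorescence scaled to its starting value between 10 and 20 s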
Starred values were filed as active, the others as inactive.

Screening O=C(O)c1cc([N+](=O)[O-])ccc1NCc1ccccc1 returned Cl transport mod -5.3*, KCNQ1 inh inactive, KCNQ1 act inactive, hERG protect -3, AI-2 QS mod 13, KCC2 sec1 0.0099, KCC2 bumet counter 0.0073, KCC2 sec2 0.025*, HEK counter1 0.0068, KCC2 ouabain inconclusive and HEK293 Tl flux2 0.01.
`CCc1c(O)nc(SCC(=O)Nc2ccc(C)cc2)n(C2CCCCC2)c1=O` gave SUMO Mot1 rescue -8, KCNQ1 inh inactive, KCNQ1 act inactive, hERG protect -8, AI-2 QS mod 18, KCC2 sec1 0.0087, KCC2 bumet counter 0.0056, KCC2 sec2 0.031, HEK counter1 0.0073, KCC2 ouabain 0.016* and HEK293 Tl flux2 0.011.
For CCn1c(SCC(=O)N2CCN(c3ccccc3)CC2)nc2c(c1=O)SC(C)C2 (configuration not stated) the results were Cl transport mod -3.1*, SUMO Mot1 rescue -4, KCNQ1 inh inactive, KCNQ1 act inactive, hERG protect -16, AI-2 QS mod 21, KCC2 sec1 0.0049, KCC2 bumet counter 0.0041, KCC2 sec2 inconclusive, HEK counter1 0.0051*, KCC2 ouabain 0.014* and HEK293 Tl flux2 0.0084*.
`COc1ccc(-n2cccc2/C=C2\C(=N)N3N=C(C(C)C)SC3=NC2=O)cc1` gave Cl transport mod 2.2, SUMO Mot1 rescue -15, KCNQ1 inh inactive, KCNQ1 act inactive, hERG protect -9 and AI-2 QS mod 26.
Screening CC1=NN(C(N)=S)C(=O)C1N=Nc1cccc2ccccc12 (configuration not stated) returned Cl transport mod 5.4*, SUMO Mot1 rescue -23, KCNQ1 inh inactive, KCNQ1 act inactive, hERG protect -6, AI-2 QS mod 26, KCC2 sec1 0.0066, KCC2 bumet counter 0.046*, KCC2 sec2 0.027, HEK counter1 0.011*, KCC2 ouabain inconclusive and HEK293 Tl flux2 inconclusive.
For CC(=O)Nc1cccc(NC(=O)CS(=O)(=O)c2cn(CC(=O)N(C(C)C)C(C)C)c3ccccc23)c1 the results were SUMO Mot1 rescue -15, KCNQ1 inh inactive, KCNQ1 act inactive, hERG protect -7 and AI-2 QS mod 25.
`O=C(NC(=S)Nc1cccc([N+](=O)[O-])c1)c1ccccc1` gave Cl transport mod 12*, SUMO Mot1 rescue 26, KCNQ1 inh inactive, KCNQ1 act inactive, hERG protect -1, KCC2 sec1 0.0093, KCC2 bumet counter 0.03*, KCC2 sec2 0.033, HEK counter1 inconclusive, KCC2 ouabain 0.024 and HEK293 Tl flux2 inconclusive.
For CC1CCCCC12NC(=S)N(c1ccccc1)N2 (configuration not stated) the results were Cl transport mod 8.1*, SUMO Mot1 rescue 21, KCNQ1 inh inactive, KCNQ1 act inactive, hERG protect -3, AI-2 QS mod 12, KCC2 sec1 inconclusive, KCC2 bumet counter 0.022*, KCC2 sec2 0.034, HEK counter1 0.016*, KCC2 ouabain 0.027 and HEK293 Tl flux2 0.012*.
Screening O=C(Nc1ccccn1)c1ccc([N+](=O)[O-])o1 returned Cl transport mod 0.98, SUMO Mot1 rescue -51, KCNQ1 inh inactive, KCNQ1 act inactive, hERG protect -8 and AI-2 QS mod inconclusive.
`CC1(c2cccc(Br)c2)NC(=O)N(CC(=O)Nc2ccc3c(c2)OCCO3)C1=O` (configuration not stated) gave SUMO Mot1 rescue -10.
For O=C(NC(=S)N1CCN(C2CCCCC2)CC1)c1ccccc1 the results were Cl transport mod 35*, SUMO Mot1 rescue -6, KCNQ1 inh inactive, KCNQ1 act inactive, hERG protect -9, AI-2 QS mod 11, KCC2 sec1 0.033*, KCC2 bumet counter 0.053*, KCC2 sec2 0.047*, HEK counter1 0.03*, KCC2 ouabain 0.038* and HEK293 Tl flux2 0.035*.
For CCN(c1cccc(C)c1)S(=O)(=O)c1cccc2nsnc12 the results were Cl transport mod 3.9*, SUMO Mot1 rescue 4, KCNQ1 inh inactive, KCNQ1 act inactive, hERG protect -16, AI-2 QS mod 5, KCC2 sec1 0.0058, KCC2 bumet counter inconclusive, KCC2 sec2 0.027*, HEK counter1 0.0059*, KCC2 ouabain 0.015* and HEK293 Tl flux2 0.009*.
Screening Cc1ccccc1OCC(=O)NC(=S)Nc1ccc2c3c(cccc13)CC2 returned Cl transport mod -0.47, SUMO Mot1 rescue 3, KCNQ1 inh inactive, KCNQ1 act inactive, hERG protect -6 and AI-2 QS mod -1.
Screening CN(Cc1cccc2cnccc12)C(=O)c1cc(COc2ccc(F)cc2F)on1 returned KCNQ1 inh inactive, KCNQ1 act inactive, hERG protect -12 and AI-2 QS mod 22.
COc1ccc(C(=O)CC(=O)C(=O)Nc2cccc(F)c2)cc1 was read as SUMO Mot1 rescue 15, KCNQ1 inh inactive, KCNQ1 act inactive, hERG protect 0 and AI-2 QS mod 49.
`O=C(CSc1nnc(C2CC2)n1Cc1ccccc1)N1CCNC1=O` gave SUMO Mot1 rescue -11.
For O=[N+]([O-])c1ccc(-c2cn(-c3ccccc3F)c(=S)[nH]2)cc1 the results were Cl transport mod 5.8*, SUMO Mot1 rescue 19, KCNQ1 inh inactive, KCNQ1 act inactive, hERG protect -9, AI-2 QS mod 12, KCC2 sec1 0.0093, KCC2 bumet counter 0.012*, KCC2 sec2 0.031, HEK counter1 0.0089*, KCC2 ouabain inconclusive and HEK293 Tl flux2 0.011*.
`Cc1ccc(NC(=O)CNC(=O)C2CCCCC2)nc1` gave SUMO Mot1 rescue 175, KCNQ1 inh inactive, KCNQ1 act inactive, hERG protect -12 and AI-2 QS mod 23.
